Measurements from ChEMBL document CHEMBL3525900, “Pharmacokinetics, distribution, and metabolism of [14C]sunitinib in rats, monkeys, and humans” (Drug Metab Dispos, 2012).
Blank lines part the entries; values can stand above or below the compound they belong to.

Tests used:
[1] = Drug excretion in feces of female cynomolgus monkey treated with [14C]sunitinib at 6 mg/kg, po administered as single dose by liquid scintillation counting; type: ADME, organism-based, Macaca fascicularis; set-up: dose 6 mg/kg, dosed compound name [14C]Sunitinib, route oral; settings: in vivo
Method in brief: (§1)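 Cynomolgus monkeys given one oral gavage dose of [14C]sunitinib L-malate, 6 mg/kg (37 µCi/kg). Urine collected at 0-4, 4-8 and 8-24 h, feces at 0-8 and 8-24 h, then both daily to 14 days; samples stored at -80 °C. Duplicate urine aliquots counted by liquid scintillation; homogenized feces combusted before counting.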

[2] = Drug excretion in feces of male cynomolgus monkey treated with [14C]sunitinib at 6 mg/kg, po administered as single dose by liquid scintillation counting; type: ADME, organism-based, Macaca fascicularis; set-up: dose 6 mg/kg, dosed compound name [14C]Sunitinib, route oral; settings: in vivo; method in brief: as §1
[3] = Drug excretion in feces of human treated with [14C]sunitinib at 50 mg, po administered as single dose by liquid scintillation counting; settings: in vivo
[4] = Drug excretion in feces of male Sprague-Dawley rat treated with [14C]sunitinib at 15 mg/kg, po administered as single dose by liquid scintillation counting; type: ADME, organism-based; set-up: dose 15 mg/kg, dosed compound name [14C]Sunitinib, route oral; settings: in vivo
Method in brief: (§2)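 Female and male rats given one oral gavage dose, 15 mg/kg free base equivalents (50 µCi/kg). Urine and feces collected on dry ice, protected from light, over 0-4, 4-8 and 8-24 h, then daily to 72 h. Urine aliquots counted by liquid scintillation; homogenized feces combusted in oxygen before counting. Counts 5 min, external quench correction.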

[5] = Drug excretion in feces of female Sprague-Dawley rat treated with [14C]sunitinib at 5 mg/kg, iv administered as single dose by liquid scintillation counting; type: ADME, organism-based; set-up: dose 5 mg/kg, dosed compound name [14C]Sunitinib, route intravenous; settings: in vivo
Method in brief: (§3)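 Five female rats given a single tail-vein bolus of [14C]sunitinib L-malate, 5 mg/kg free base equivalents (50 µCi/kg). Urine and feces collected over 0-72 h into dry-ice cooled containers. Urine counted directly by liquid scintillation; feces homogenized and combusted in oxygen before counting. Expired air also monitored.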

Rattus norvegicus [6] = experiment: AUC (0 to infinity) in male Sprague-Dawley rat plasma treated with [14C]sunitinib at 15 mg/kg, po administered as single dose by LC/MS/MS analysis; type: ADME, organism-based; set-up: time infinity, dose 15 mg/kg, dosed compound name [14C]Sunitinib, route oral; settings: in vivo
Method in brief: (§4)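 Single dose of [14C]sunitinib L-malate as free base, 50 µCi/kg. IV dose was 5 mg/kg by tail vein in 5 females. Oral dose was 15 mg/kg by gavage in 3 females and 3 males. Total radioactivity was by scintillation counting. […] Cmax was read from raw data, t½ by log-linear regression, AUC by linear trapezoidal rule.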

Rattus norvegicus [7] = experiment: Cmax in female Sprague-Dawley rat plasma treated with [14C]sunitinib at 15 mg/kg, po administered as single dose by LC/MS/MS analysis; type: ADME, organism-based; set-up: dose 15 mg/kg, dosed compound name [14C]Sunitinib, route oral; settings: in vivo; method in brief: as §4
Cynomolgus monkey [8] = experiment: Cmax in male cynomolgus monkey plasma treated with [14C]sunitinib at 6 mg/kg, po administered as single dose by LC/MS/MS analysis; type: ADME, organism-based, Macaca fascicularis; set-up: dose 6 mg/kg, dosed compound name [14C]Sunitinib, route oral; settings: in vivo
Method in brief: (§5)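 Cynomolgus monkeys of both sexes received one oral gavage of [14C]sunitinib L-malate at 6 mg/kg (37 µCi/kg). Femoral-vein blood was taken into heparin from 0.5 to 336 h. Plasma was kept cold and protected from light, then stored at -80 °C. Total radioactivity was by scintillation counting and sunitinib by methanol-extraction LC-MS-MS. Cmax was from raw data, t½ from the log-linear terminal slope, AUC(0-∞) by linear trapezoidal rule.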

Rattus norvegicus [9] = experiment: Tmax in male Sprague-Dawley rat plasma treated with [14C]sunitinib at 15 mg/kg, po administered as single dose by LC/MS/MS analysis; type: ADME, organism-based; set-up: dose 15 mg/kg, dosed compound name [14C]Sunitinib, route oral; settings: in vivo
Rattus norvegicus [10] = experiment: Apparent terminal half life in female Sprague-Dawley rat plasma treated with [14C]sunitinib at 15 mg/kg, po administered as single dose by LC/MS/MS analysis; type: ADME, organism-based; set-up: dose 15 mg/kg, dosed compound name [14C]Sunitinib, route oral; settings: in vivo; method in brief: as §4
Rattus norvegicus [11] = experiment: AUC (0 to infinity) in female Sprague-Dawley rat plasma treated with [14C]sunitinib at 15 mg/kg, po administered as single dose by LC/MS/MS analysis; type: ADME, organism-based; set-up: time infinity, dose 15 mg/kg, dosed compound name [14C]Sunitinib, route oral; settings: in vivo; method in brief: as §4
[12] = Drug excretion in feces of female Sprague-Dawley rat treated with [14C]sunitinib at 15 mg/kg, po administered as single dose by liquid scintillation counting; type: ADME, organism-based; set-up: dose 15 mg/kg, dosed compound name [14C]Sunitinib, route oral; settings: in vivo; method in brief: as §2
Rattus norvegicus [13] = experiment: AUC (0 to infinity) in female Sprague-Dawley rat plasma treated with [14C]sunitinib at 5 mg/kg, iv administered as single dose by LC/MS/MS analysis; type: ADME, organism-based; set-up: time infinity, dose 5 mg/kg, dosed compound name [14C]Sunitinib, route intravenous; settings: in vivo; method in brief: as §4
[14] = Retention time of compound by LC/MS/MS analysis; type: physicochemical; set-up: dosed compound name [14C]Sunitinib
Homo sapiens [15] = experiment: Tmax in human plasma treated with [14C]sunitinib at 50 mg, po administered as single dose by LC/MS/MS analysis; type: ADME, organism-based; set-up: dosed compound name [14C]Sunitinib; settings: in vivo
Cynomolgus monkey [16] = experiment: Terminal half life in male cynomolgus monkey plasma treated with [14C]sunitinib at 6 mg/kg, po administered as single dose by LC/MS/MS analysis; type: ADME, organism-based, Macaca fascicularis; set-up: dose 6 mg/kg, dosed compound name [14C]Sunitinib, route oral; settings: in vivo
Rattus norvegicus [17] = experiment: Cmax in female Sprague-Dawley rat plasma treated with [14C]sunitinib at 5 mg/kg, iv administered as single dose by LC/MS/MS analysis; type: ADME, organism-based; set-up: dose 5 mg/kg, dosed compound name [14C]Sunitinib, route intravenous; settings: in vivo; method in brief: as §4
Cynomolgus monkey [18] = experiment: AUC (0 to infinity) in female cynomolgus monkey plasma treated with [14C]sunitinib at 6 mg/kg, po administered as single dose by LC/MS/MS analysis; type: ADME, organism-based, Macaca fascicularis; set-up: time infinity, dose 6 mg/kg, dosed compound name [14C]Sunitinib, route oral; settings: in vivo; method in brief: as §5
Homo sapiens [19] = experiment: Terminal half life in human plasma treated with [14C]sunitinib at 50 mg, po administered as single dose by LC/MS/MS analysis; type: ADME, organism-based; set-up: dosed compound name [14C]Sunitinib; settings: in vivo
Cynomolgus monkey [20] = experiment: Tmax in female cynomolgus monkey plasma treated with [14C]sunitinib at 6 mg/kg, po administered as single dose by LC/MS/MS analysis; type: ADME, organism-based, Macaca fascicularis; set-up: dose 6 mg/kg, dosed compound name [14C]Sunitinib, route oral; settings: in vivo
Rattus norvegicus [21] = experiment: Apparent terminal half life in male Sprague-Dawley rat plasma treated with [14C]sunitinib at 15 mg/kg, po administered as single dose by LC/MS/MS analysis; type: ADME, organism-based; set-up: dose 15 mg/kg, dosed compound name [14C]Sunitinib, route oral; settings: in vivo; method in brief: as §4
[22] = Drug excretion in urine of female Sprague-Dawley rat treated with [14C]sunitinib at 5 mg/kg, iv administered as single dose by liquid scintillation counting; type: ADME, organism-based; set-up: dose 5 mg/kg, dosed compound name [14C]Sunitinib, route intravenous; settings: in vivo; method in brief: as §3
Rattus norvegicus [23] = experiment: Tmax in female Sprague-Dawley rat plasma treated with [14C]sunitinib at 5 mg/kg, iv administered as single dose by LC/MS/MS analysis; type: ADME, organism-based; set-up: dose 5 mg/kg, dosed compound name [14C]Sunitinib, route intravenous; settings: in vivo
Rattus norvegicus [24] = experiment: Tmax in female Sprague-Dawley rat plasma treated with [14C]sunitinib at 15 mg/kg, po administered as single dose by LC/MS/MS analysis; type: ADME, organism-based; set-up: dose 15 mg/kg, dosed compound name [14C]Sunitinib, route oral; settings: in vivo
Homo sapiens [25] = experiment: AUC (0 to infinity) in human plasma treated with [14C]sunitinib at 50 mg, po administered as single dose by LC/MS/MS analysis; type: ADME, organism-based; set-up: dose 50 mg, time infinity, route oral, dosed compound name [14C]Sunitinib; settings: in vivo
Method in brief: (§6)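 Open-label phase I study in 8 subjects given one 50 mg oral dose of [14C]sunitinib (100 µCi). Plasma total radioactivity was counted by scintillation on triplicate 0.25 mL aliquots. Sunitinib was quantified by LC-MS-MS. Noncompartmental analysis: Cmax read directly, terminal t½ = ln(2)/slope of the log-concentration regression, AUC by linear trapezoidal rule to the last detectable concentration.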

[26] = Drug excretion in urine of female cynomolgus monkey treated with [14C]sunitinib at 6 mg/kg, po administered as single dose by liquid scintillation counting; type: ADME, organism-based, Macaca fascicularis; set-up: dose 6 mg/kg, dosed compound name [14C]Sunitinib, route oral; settings: in vivo; method in brief: as §1
[27] = Drug excretion in urine of female Sprague-Dawley rat treated with [14C]sunitinib at 15 mg/kg, po administered as single dose by liquid scintillation counting; type: ADME, organism-based; set-up: dose 15 mg/kg, dosed compound name [14C]Sunitinib, route oral; settings: in vivo; method in brief: as §2
[28] = Drug excretion in urine of male Sprague-Dawley rat treated with [14C]sunitinib at 15 mg/kg, po administered as single dose by liquid scintillation counting; type: ADME, organism-based; set-up: dose 15 mg/kg, dosed compound name [14C]Sunitinib, route oral; settings: in vivo; method in brief: as §2
[29] = Drug excretion in urine of human treated with [14C]sunitinib at 50 mg, po administered as single dose by liquid scintillation counting; settings: in vivo
Homo sapiens [30] = experiment: Cmax in human plasma treated with [14C]sunitinib at 50 mg, po administered as single dose by LC/MS/MS analysis; type: ADME, organism-based; set-up: dose 50 mg, route oral, dosed compound name [14C]Sunitinib; settings: in vivo; method in brief: as §6
Rattus norvegicus [31] = experiment: Apparent terminal half life in female Sprague-Dawley rat plasma treated with [14C]sunitinib at 5 mg/kg, iv administered as single dose by LC/MS/MS analysis; type: ADME, organism-based; set-up: dose 5 mg/kg, dosed compound name [14C]Sunitinib, route intravenous; settings: in vivo; method in brief: as §4
Cynomolgus monkey [32] = experiment: Cmax in female cynomolgus monkey plasma treated with [14C]sunitinib at 6 mg/kg, po administered as single dose by LC/MS/MS analysis; type: ADME, organism-based, Macaca fascicularis; set-up: dose 6 mg/kg, dosed compound name [14C]Sunitinib, route oral; settings: in vivo; method in brief: as §5
[33] = Drug excretion in urine of male cynomolgus monkey treated with [14C]sunitinib at 6 mg/kg, po administered as single dose by liquid scintillation counting; type: ADME, organism-based, Macaca fascicularis; set-up: dose 6 mg/kg, dosed compound name [14C]Sunitinib, route oral; settings: in vivo; method in brief: as §1
Cynomolgus monkey [34] = experiment: AUC (0 to infinity) in male cynomolgus monkey plasma treated with [14C]sunitinib at 6 mg/kg, po administered as single dose by LC/MS/MS analysis; type: ADME, organism-based, Macaca fascicularis; set-up: time infinity, dose 6 mg/kg, dosed compound name [14C]Sunitinib, route oral; settings: in vivo; method in brief: as §5
Rattus norvegicus [35] = experiment: Cmax in male Sprague-Dawley rat plasma treated with [14C]sunitinib at 15 mg/kg, po administered as single dose by LC/MS/MS analysis; type: ADME, organism-based; set-up: dose 15 mg/kg, dosed compound name [14C]Sunitinib, route oral; settings: in vivo; method in brief: as §4
Cynomolgus monkey [36] = experiment: Tmax in male cynomolgus monkey plasma treated with [14C]sunitinib at 6 mg/kg, po administered as single dose by LC/MS/MS analysis; type: ADME, organism-based, Macaca fascicularis; set-up: dose 6 mg/kg, dosed compound name [14C]Sunitinib, route oral; settings: in vivo
Cynomolgus monkey [37] = experiment: Terminal half life in female cynomolgus monkey plasma treated with [14C]sunitinib at 6 mg/kg, po administered as single dose by LC/MS/MS analysis; type: ADME, organism-based, Macaca fascicularis; set-up: dose 6 mg/kg, dosed compound name [14C]Sunitinib, route oral; settings: in vivo

Compound recovery [1]: 1%
Compound recovery [2]: 1.5%
Compound recovery [3]: metabolite_not_detected
SMILES: CCN(CC)CCNC(=O)c1c(C)[nH]c(CC2C(=O)Nc3ccc(F)cc32)c1C (stereo not drawn)

Compound recovery [4]: 21%
Compound recovery [5]: 18.5%
AUC (Rattus norvegicus [6]): 68854 ng·h/mL
Cmax (Rattus norvegicus [7]): 1412 ng/mL
Cmax (Cynomolgus monkey [8]): 67 ng/mL
Tmax (Rattus norvegicus [9]): 6 h
t1/2 lambda z (Rattus norvegicus [10]): 9 h
AUC (Rattus norvegicus [11]): 37225 ng·h/mL
Compound recovery [12]: 32.1%
AUC (Rattus norvegicus [13]): 6724 ng·h/mL
Retention_time [14]: 2.5 min
Tmax (Homo sapiens [15]): 6.7 h
beta t1/2 (Cynomolgus monkey [16]): 19 h
Cmax (Rattus norvegicus [17]): 450 ng/mL
AUC (Cynomolgus monkey [18]): 1272 ng·h/mL
beta t1/2 (Homo sapiens [19]): 93.2 h
Tmax (Cynomolgus monkey [20]): 7 h
t1/2 lambda z (Rattus norvegicus [21]): 7.1 h
Compound recovery [22]: 0.5%
Tmax (Rattus norvegicus [23]): 3 h
Tmax (Rattus norvegicus [24]): 7 h
AUC (Homo sapiens [25]): 592.6 ng·h/mL
Compound recovery [26]: 1.4%
Compound recovery [27]: 1.4%
Compound recovery [28]: 1.7%
Compound recovery [29]: 6.9%
Compound recovery [3]: 25%
Cmax (Homo sapiens [30]): 6.2 ng/mL
t1/2 lambda z (Rattus norvegicus [31]): 8.4 h
Cmax (Cynomolgus monkey [32]): 54 ng/mL
Compound recovery [33]: 1.1%
AUC (Cynomolgus monkey [34]): 1383 ng·h/mL
Cmax (Rattus norvegicus [35]): 4561 ng/mL
Tmax (Cynomolgus monkey [36]): 8 h
beta t1/2 (Cynomolgus monkey [37]): 19 h
SMILES: CCNCCNC(=O)c1c(C)[nH]c(/C=C2\C(=O)Nc3ccc(F)cc32)c1C
